From ChEMBL document CHEMBL3351935, “The synthesis, antimalarial activity and CoMFA analysis of novel aminoalkylated quercetin analogs” (Bioorg Med Chem Lett, 2015)
≈ marks a conversion by molar mass, not a printed value.

Assays:
[1] = Aqueous solubility of the compound at 1 mM by UV spectroscopic assay; type: physicochemical; details: buffer
How it was run: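 Modified UV-spectroscopic method on the free base. A 1 mM DMSO stock was diluted to 4, 8, 12, 16 and 20 μM (2% DMSO in water) to build calibration curves. Each compound was suspended in medium to saturation, centrifuged at 8000 rpm for 10 min and filtered. Absorbance was read at 280 nm, 25 °C, and concentration was taken from the calibration best-fit line.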

Plasmodium falciparum [2] = assay: Antimalarial activity against chloroquine-resistant/mefloquine-sensitive Plasmodium falciparum W2 by malaria SYBR green 1-based fluorescence (MSF) assay; type: functional, organism-based
Plasmodium falciparum [3] = assay: Antimalarial activity against chloroquine-sensitive/mefloquine-resistant Plasmodium falciparum D6 by malaria SYBR green 1-based fluorescence (MSF) assay; type: functional, organism-based
Plasmodium falciparum [4] = assay: Antimalarial activity against chloroquine /mefloquine/pyrimethamine-resistant Plasmodium falciparum C235 by malaria SYBR green 1-based fluorescence (MSF) assay; type: functional, organism-based
Plasmodium falciparum [5] = assay: Antigametocytocidal activity against Plasmodium falciparum NF54-pfs16-[…] early (1 to 3) gametocyte assessed as viability after 72 hrs by MitoTracker Red CM-H2XRos/micro-plate confocal imaging system; type: functional, organism-based; details: NF54, 72 h
Plasmodium falciparum [6] = assay: Antigametocytocidal activity against Plasmodium falciparum NF54-pfs16-[…] late (4 to 6) gametocyte assessed as viability at 120 uM after 72 hrs by MitoTracker Red CM-H2XRos/micro-plate confocal imaging system; type: functional; details: NF54, 72 h
Plasmodium falciparum [7] = assay: Antigametocytocidal activity against Plasmodium falciparum NF54-pfs16-[…] late (4 to 6) gametocyte assessed as viability at 40 uM after 72 hrs by MitoTracker Red CM-H2XRos/micro-plate confocal imaging system; type: functional; details: NF54, 72 h
Plasmodium falciparum [8] = assay: Antigametocytocidal activity against Plasmodium falciparum NF54-pfs16-[…] late (4 to 6) gametocyte assessed as viability after 72 hrs by MitoTracker Red CM-H2XRos/micro-plate confocal imaging system; type: functional, organism-based; details: NF54, 72 h
[9] = molecular target: Intercellular adhesion molecule 1 (Homo sapiens) (UniProt P05362); assay: Inhibition of human type O erythrocyte ICAM1-mediated Plasmodium falciparum infection with at 50 uM
Sequence of Intercellular adhesion molecule 1 (Homo sapiens) (P05362 whole entry): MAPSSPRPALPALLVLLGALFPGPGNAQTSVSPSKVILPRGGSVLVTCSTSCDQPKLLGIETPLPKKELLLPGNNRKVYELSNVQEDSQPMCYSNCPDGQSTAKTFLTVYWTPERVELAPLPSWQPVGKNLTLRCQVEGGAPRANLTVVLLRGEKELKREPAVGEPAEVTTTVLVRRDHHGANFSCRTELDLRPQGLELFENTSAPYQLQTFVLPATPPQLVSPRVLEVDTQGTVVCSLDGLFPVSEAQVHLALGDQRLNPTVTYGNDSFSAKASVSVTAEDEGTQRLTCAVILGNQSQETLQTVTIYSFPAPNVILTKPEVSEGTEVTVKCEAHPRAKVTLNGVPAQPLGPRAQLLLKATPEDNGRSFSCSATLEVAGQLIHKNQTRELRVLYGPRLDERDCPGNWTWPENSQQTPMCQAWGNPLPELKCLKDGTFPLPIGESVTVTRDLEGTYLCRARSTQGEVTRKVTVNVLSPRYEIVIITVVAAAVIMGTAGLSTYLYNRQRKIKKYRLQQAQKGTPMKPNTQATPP

Compound	solubility at 1000 µM [1]	IC50 (Plasmodium falciparum [2])	IC50 (Plasmodium falciparum [3])	IC50 (Plasmodium falciparum [4])	IC50 (Plasmodium falciparum [5])	inhibition at 120 µM (Plasmodium falciparum [6])	inhibition at 40 µM (Plasmodium falciparum [7])	IC50 (Plasmodium falciparum [8])	inhibition [9]
O=c1c(O)c(-c2ccc(O)c(O)c2)oc2c(CNCc3cccc(Cl)c3)c(O)cc(O)c12	107 µM (≈ 48.8 µg/mL)	260 nM	190 nM	220 nM	–	–	–	–	–
C[C@H]1[C@H](OC(=O)CCC(=O)O)O[C@@H]2O[C@@]3(C)CC[C@H]4[C@H](C)CC[C@@H]1[C@@]24OO3 [ARTESUNATE]	–	–	–	–	3 nM	–	–	–	–
CN1CCN(Cc2c(O)cc(O)c3c(=O)c(O)c(-c4ccc(O)c(O)c4)oc23)CC1	131 µM (≈ 54.3 µg/mL)	2400 nM	2900 nM	5300 nM	–	–	–	–	–
O=c1c(O)c(-c2ccc(O)c(O)c2)oc2c(CNCc3ccc(F)cc3)c(O)cc(O)c12	212 µM (≈ 93.2 µg/mL)	720 nM	410 nM	700 nM	–	–	–	–	–
Oc1cc(O)c2c(c1)O[C@H](c1ccc(O)c(O)c1)[C@@H](O)C2 [CIANIDANOL]	–	6000 nM	6700 nM	5900 nM	–	–	–	–	–
CCN(CC)CCCC(C)Nc1ccnc2cc(Cl)ccc12 (stereo unspecified) [CHLOROQUINE]	–	–	–	–	–	100%	–	–	–
O=c1c(O)c(-c2ccc(O)c(O)c2)oc2c(CNCCc3ccccc3)c(O)cc(O)c12	41 µM (≈ 17.9 µg/mL)	> 2120 nM	2110 nM	> 2120 nM	–	–	–	–	–
O=c1c(O)c(-c2ccc(O)c(O)c2)oc2c(CNCCc3cccc(Cl)c3)c(O)cc(O)c12	199 µM (≈ 93.5 µg/mL)	79 nM	69 nM	80 nM	6790 nM	–	100%	–	–
COc1ccc(C[C@H](N)C(=O)N[C@H]2[C@@H](O)[C@H](n3cnc4c(N(C)C)ncnc43)O[C@@H]2CO)cc1 [PUROMYCIN]	–	–	–	–	175 nM	–	–	194 nM	–
O=c1c(O)c(-c2ccc(O)c(O)c2)oc2c(CNCc3cccc(F)c3)c(O)cc(O)c12	123 µM (≈ 54 µg/mL)	690 nM	510 nM	620 nM	–	–	–	–	–
O=c1c(O)c(-c2ccc(O)c(O)c2)oc2c(CNCCc3ccc(Cl)cc3Cl)c(O)cc(O)c12	168 µM (≈ 84.7 µg/mL)	71 nM	65 nM	79 nM	9670 nM	–	100%	–	–
O=c1c(O)c(-c2ccc(O)c(O)c2)oc2c(CNCCc3cccc(F)c3)c(O)cc(O)c12	275 µM (≈ 125 µg/mL)	130 nM	69 nM	88 nM	–	–	–	–	–
O=c1c(O)c(-c2ccc(O)c(O)c2)oc2c(CNCc3ccccc3)c(O)cc(O)c12	49 µM (≈ 20.6 µg/mL)	> 2180 nM	> 2180 nM	> 2180 nM	–	–	–	–	–
O=C(O[C@@H]1Cc2c(O)cc(O)cc2O[C@@H]1c1cc(O)c(O)c(O)c1)c1cc(O)c(O)c(O)c1 [EPIGALOCATECHIN GALLATE]	–	1400 nM	73 nM	610 nM	–	–	–	–	85%
O=c1c(O)c(-c2ccc(O)c(O)c2)oc2c(CNCCc3ccc(Cl)cc3)c(O)cc(O)c12	99 µM (≈ 46.5 µg/mL)	1900 nM	830 nM	1200 nM	–	–	–	–	–
C[C@@H]1CC[C@H]2[C@@H](C)C(=O)O[C@@H]3O[C@@]4(C)CC[C@@H]1[C@]32OO4 [ARTEMISININ]	–	7 nM	9 nM	13 nM	–	–	–	–	–
O=c1c(O)c(-c2ccc(O)c(O)c2)oc2c(CNCc3ccc(Cl)cc3)c(O)cc(O)c12	110 µM (≈ 50.1 µg/mL)	590 nM	370 nM	430 nM	–	–	–	–	–
O[C@@H](c1cc(C(F)(F)F)nc2c(C(F)(F)F)cccc12)[C@H]1CCCCN1 [(S,R)-MEFLOQUINE]	–	7 nM	–	77 nM	–	–	–	–	–
O=c1c(O)c(-c2ccc(O)c(O)c2)oc2c(CNCCc3ccccc3F)c(O)cc(O)c12	95 µM (≈ 43.1 µg/mL)	240 nM	110 nM	180 nM	–	–	–	–	–
O=c1c(O)c(-c2ccc(O)c(O)c2)oc2cc(O)cc(O)c12 [QUERCETIN]	44 µM (≈ 13.3 µg/mL)	2900 nM	9000 nM	13000 nM	–	–	–	–	–
O=c1c(O)c(-c2ccc(O)c(O)c2)oc2c(CNCCc3c(Cl)cccc3Cl)c(O)cc(O)c12	199 µM (≈ 100 µg/mL)	230 nM	160 nM	150 nM	–	–	–	–	–
O=c1c(O)c(-c2ccc(O)c(O)c2)oc2c(CNCc3ccco3)c(O)cc(O)c12	40 µM (≈ 16.5 µg/mL)	> 2230 nM	> 2230 nM	> 2230 nM	–	–	–	–	–
O=c1c(O)c(-c2ccc(O)c(O)c2)oc2c(CNCCc3ccccc3Cl)c(O)cc(O)c12	85 µM (≈ 39.9 µg/mL)	290 nM	250 nM	260 nM	–	–	–	–	–
O=c1c(O)c(-c2ccc(O)c(O)c2)oc2c(CNCC3CCCO3)c(O)cc(O)c12 (stereo unspecified)	39 µM (≈ 16.2 µg/mL)	> 2210 nM	> 2210 nM	> 2210 nM	–	–	–	–	–
O=c1c(O)c(-c2ccc(O)c(O)c2)oc2c(CNCCc3ccc(F)cc3)c(O)cc(O)c12	136 µM (≈ 61.7 µg/mL)	290 nM	140 nM	150 nM	–	–	–	–	–
O=c1c(O)c(-c2ccc(O)c(O)c2)oc2c(CN3CCCCC3)c(O)c(CN3CCCCC3)c(O)c12	247 µM (≈ 123 µg/mL)	1200 nM	1700 nM	3100 nM	–	–	–	–	–
